Bounds are passed on as bounds.

The results in this text go back to ChEMBL document CHEMBL4043283, “Discovery and Preclinical Development of IIIM-290, an Orally Active Potent Cyclin-Dependent Kinase Inhibitor” (J Med Chem, 2018).

Experiment [1] addresses CDK2/Cyclin A2 (Homo sapiens) (UniProt P24941+P20248). Briefly: Inhibition of CDK2/cyclin A (unknown origin) at 0.5 uM using histone H1 as substrate after 30 mins in presence of [33P]-gamma-ATP by filter binding assay relative to control. Type of experiment: protein-complex assay.
Experiment [2] concerns the target CDK9/cyclin T1 (Homo sapiens) (UniProt O60563+P50750). Description: Inhibition of CDK9/cyclin T1 (unknown origin) at 0.5 uM using YSPTSPSYSPTSPSYSPTSPKKK as substrate after 30 mins in presence of [33P]-gamma-ATP by filter binding assay relative to control. Type of experiment: protein-complex assay.
Experiment [3] has as its system HL-60. Description: Growth inhibition of human HL60 cells at 10 uM after 48 hrs by MTT assay relative to control. Type of experiment: functional. The following applies: HL-60, 48 h, read-out: GI. An outline of the steps: (§1)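 Single-concentration primary screen at 10 μM by MTT assay. Cells were NCI-sourced cancer lines grown in appropriate medium at 37 °C, 95% humidity, 5% CO2. Growth inhibition is expressed relative to control.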
A general note: Tetrazolium dyes change colour on reduction, which living cells bring about.

Experiment [4] relates to PC-3. Description: Growth inhibition of human PC3 cells at 10 uM after 48 hrs by MTT assay relative to control. Type of experiment: functional. The following applies: PC-3, 48 h, read-out: GI. The procedure, abridged:
as §1

In experiment [5] the test system is MIA PaCa-2. Description: Growth inhibition of human MIAPaCa2 cells at 10 uM after 48 hrs by MTT assay relative to control. Type of experiment: functional. The following applies: MIA PaCa-2, 48 h, read-out: GI. An outline of the steps:
as §1

In experiment [6] the test system is MCF7. Description: Growth inhibition of human MCF7 cells at 10 uM after 48 hrs by MTT assay relative to control. It is filed as functional. The following applies: MCF7, 48 h, read-out: GI. The procedure, abridged:
as §1

Experiment [7] concerns Caco-2. Description: Growth inhibition of human Caco2 cells at 10 uM after 48 hrs by MTT assay relative to control. The following applies: Caco-2, 48 h, read-out: GI. Type of experiment: functional. The procedure, abridged:
as §1

The target of experiment [8] is CDK2/Cyclin A2 (Homo sapiens, UniProt P24941). Description: Inhibition of CDK2/cyclin A (unknown origin) using histone H1 as substrate after 30 mins in presence of [33P]-gamma-ATP by filter binding assay. It is filed as protein-complex assay.
In experiment [9] the target is CDK9/cyclin T1 (Homo sapiens, UniProt P50750). Briefly: Inhibition of CDK9/cyclin T1 (unknown origin) using YSPTSPSYSPTSPSYSPTSPKKK as substrate after 30 mins in presence of [33P]-gamma-ATP by filter binding assay. It is filed as protein-complex assay.
Experiment [10] has as its system HL-60. Briefly: Growth inhibition of human HL60 cells after 48 hrs by MTT assay. Type of experiment: functional. The following applies: HL-60, 48 h. The procedure, abridged: (§2)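 Cancer cell lines sourced from the National Cancer Institute (USA). Cells kept in appropriate growth medium at 37 °C, 95% humidity, 5% CO2. Antiproliferation read by tetrazolium (MTT) assay. GI50 values were determined only for compounds selected after an initial single-concentration screen.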

In experiment [11] the test system is PC-3. Description: Growth inhibition of human PC3 cells after 48 hrs by MTT assay. Particulars: PC-3, 48 h. It is filed as functional. The procedure, abridged:
as §2

The test system of experiment [12] is MIA PaCa-2. Briefly: Growth inhibition of human MIAPaCa2 cells after 48 hrs by MTT assay. Type of experiment: functional. The following applies: MIA PaCa-2, 48 h. An outline of the steps:
as §2

For experiment [13], the system named is MCF7. Description: Growth inhibition of human MCF7 cells after 48 hrs by MTT assay. Type of experiment: functional. Particulars: MCF7, 48 h. An outline of the steps:
as §2

Experiment [14] deals with Caco-2. Description: Growth inhibition of human Caco2 cells after 48 hrs by MTT assay. Type of experiment: functional. The following applies: Caco-2, 48 h. The procedure, abridged: as §2
The species entered for experiment [15] is Homo sapiens. Briefly: Selectivity ratio of IC50 for CDK2/cyclin A (unknown origin) to IC50 for CDK9/cyclin T1 (unknown origin).
Experiment [16] has as its system MIA PaCa-2. Briefly: Cell cycle arrest in human MIAPaCa2 cells assessed as accumulation at G1 phase at 2 uM after 24 hrs by propidium iodide staining-based flow cytometric method (reference value: 36%). It is filed as functional.
In experiment [17] the test system is MIA PaCa-2. Description: Cell cycle arrest in human MIAPaCa2 cells assessed as accumulation at S phase at 2 uM after 24 hrs by propidium iodide staining-based flow cytometric method (reference value: 33%). Type of experiment: functional. (In general: Flow cytometry measures light scatter and fluorescence of single cells or particles in a stream.)
The test system of experiment [18] is MIA PaCa-2. Description: Cell cycle arrest in human MIAPaCa2 cells assessed as accumulation at G2 phase at 2 uM after 24 hrs by propidium iodide staining-based flow cytometric method (reference value: 30%). It is filed as functional.
Experiment [19] concerns MIA PaCa-2. Description: Induction of apoptosis in human MIAPaCa2 cells at 2 uM after 24 hrs by propidium iodide staining-based flow cytometric method relative to control. Type of experiment: functional.

Chain of CDK9/cyclin T1 (O60563 whole entry): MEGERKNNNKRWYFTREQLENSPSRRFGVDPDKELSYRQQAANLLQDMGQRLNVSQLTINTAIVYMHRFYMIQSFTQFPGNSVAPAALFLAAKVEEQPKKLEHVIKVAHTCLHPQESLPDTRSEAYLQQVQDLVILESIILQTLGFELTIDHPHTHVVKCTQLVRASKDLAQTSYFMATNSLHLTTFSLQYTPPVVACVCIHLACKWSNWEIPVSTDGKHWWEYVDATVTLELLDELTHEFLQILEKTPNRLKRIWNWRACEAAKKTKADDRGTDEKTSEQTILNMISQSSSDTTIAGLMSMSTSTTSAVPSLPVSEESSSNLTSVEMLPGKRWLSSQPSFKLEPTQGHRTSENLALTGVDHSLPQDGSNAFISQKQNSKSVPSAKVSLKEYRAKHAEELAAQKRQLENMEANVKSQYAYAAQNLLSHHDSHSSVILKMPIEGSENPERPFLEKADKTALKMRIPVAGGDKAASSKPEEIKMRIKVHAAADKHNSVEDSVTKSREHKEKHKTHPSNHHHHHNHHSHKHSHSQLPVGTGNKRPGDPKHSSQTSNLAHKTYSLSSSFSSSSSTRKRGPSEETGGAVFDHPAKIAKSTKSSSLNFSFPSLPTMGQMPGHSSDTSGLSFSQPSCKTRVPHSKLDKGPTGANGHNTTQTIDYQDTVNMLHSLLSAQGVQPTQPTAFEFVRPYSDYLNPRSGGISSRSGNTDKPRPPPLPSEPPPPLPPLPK
Chain of CDK9/cyclin T1 (P50750 whole entry): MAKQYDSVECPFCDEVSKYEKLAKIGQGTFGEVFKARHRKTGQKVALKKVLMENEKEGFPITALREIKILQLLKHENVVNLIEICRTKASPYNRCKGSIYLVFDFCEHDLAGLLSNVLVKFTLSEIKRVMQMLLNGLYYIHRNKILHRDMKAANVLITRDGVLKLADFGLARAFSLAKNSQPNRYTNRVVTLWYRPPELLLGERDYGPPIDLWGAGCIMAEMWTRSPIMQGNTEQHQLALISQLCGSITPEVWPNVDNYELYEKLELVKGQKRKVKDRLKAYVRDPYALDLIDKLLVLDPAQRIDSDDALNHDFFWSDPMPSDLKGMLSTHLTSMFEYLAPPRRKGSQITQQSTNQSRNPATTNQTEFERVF

The term inhibition denotes the share of the control response that was lost under treatment. What is called IC50 is the concentration that inhibits the measured activity by half. Broadly, the GI50 is the concentration giving 50% growth inhibition. A lower GI50 goes with more potent growth inhibition. With `CN1CC[C@H](c2c(O)cc(O)c3c(=O)cc(/C=C/c4c5ccccc5cc5ccccc45)oc23)[C@H](O)C1`, the figures for the inhibition in experiment [1] and in experiment [2] were 43% and 80%, respectively. Also, the inhibition of growth at 10 µM came to 78% in [3]; 75% in [4]; 77% in experiment [5]; 78% in experiment [6]; 44% in experiment [7]. Moreover, the IC50 was determined as 1800 nM in experiment [8] and 350 nM in experiment [9]. The GI50 in experiment [10] is 4 µM; in experiment [11] it was > 100 µM; in experiment [12], 4000 nM; in [13], 5 µM; in experiment [14] it was 4 µM.

As for `CN1CC[C@H](c2c(O)cc(O)c3c(=O)cc(/C=C/c4c(F)c(F)c(F)c(F)c4F)oc23)[C@H](O)C1`, the results for the inhibition in experiment [1] and in experiment [2] were 42% and 92%, respectively. For the same compound, the inhibition of growth at 10 µM in experiment [3] is 80%; in [4], 82%; in experiment [5] it was 89%; in [6] it was 64%; in experiment [7], 59%. Besides, the IC50 was 608 nM in experiment [8] and 11.5 nM in experiment [9]. The GI50 is 3 µM in experiment [10]; 2 µM in experiment [11]; 1000 nM in [12]; 8 µM in experiment [13]; 8 µM in experiment [14]. For the same compound, the Ratio IC50 in experiment [15] was determined as 52.

On to `CN1CC[C@H](c2c(O)cc(O)c3c(=O)cc(/C=C/c4ccccc4)oc23)[C@H](O)C1`, for which the inhibition in experiment [1] was 5.2%; in experiment [2] it was 66%. The inhibition of growth at 10 µM in experiment [3] was 91%; in [4], 10%; in experiment [5] it was 87%; in [6] it was 8%; in [7], 72%. In addition, the 50% inhibitory concentration (IC50) in experiment [8] was 925 nM; in [9], 66 nM. The GI50 was 1 µM in [10]; 58 µM in [11]; 2000 nM in experiment [12]; 31 µM in experiment [13]; 3.7 µM in experiment [14].

With `CN1CC[C@H](c2c(O)cc(O)c3c(=O)cc(/C=C/c4ccccc4F)oc23)[C@H](O)C1`, the inhibition in experiment [1] amounted to 9%; in experiment [2], 60%. Besides, the inhibition of growth at 10 µM was found to be 62% in experiment [3]; 25% in experiment [4]; 60% in experiment [5]; 62% in experiment [6]; 68% in experiment [7]. In addition, the IC50 was determined as 1520 nM in experiment [8] and 260 nM in experiment [9]. Also, the GI50 in experiment [10] came to 8 µM; in experiment [11] it was 20 µM; in experiment [12], 3000 nM; in experiment [13] it was 8 µM; in experiment [14] it was 7 µM.

In the case of `CC[C@@]1(O)C(=O)OCc2c1cc1n(c2=O)Cc2cc3ccccc3nc2-1` [CAMPTOTHECIN], the Activity came out at 42% in experiment [16], 26% in [17], 31% in experiment [18] and 3.3% in experiment [19].

Regarding `CN1CC[C@H](c2c(O)cc(O)c3c(=O)cc(/C=C/c4cccc(Cl)c4)oc23)[C@H](O)C1`, the inhibition in experiment [1] was 5%; in experiment [2], 53%. In addition, the inhibition of growth at 10 µM in experiment [3] was determined as 35%; in [4], 53%; in [5], 52%; in experiment [6], 82%; in experiment [7] it was 55%. The IC50 in [8] worked out at 3000 nM; in [9], 280 nM. In addition, the GI50 is 20 µM in experiment [10]; 10 µM in [11]; 10000 nM in experiment [12]; 2 µM in [13]; 9 µM in [14]. For the same compound, in experiment [15], the Ratio IC50 came out at 10.

For the compound `CN1CC[C@H](c2c(O)cc(O)c3c(=O)cc(/C=C/c4ccccc4Cl)oc23)[C@H](O)C1`, the inhibition in experiment [1] was 10%; in [2] it was 75%. In addition, the inhibition of growth at 10 µM in [3] amounted to 61%; in experiment [4], 22%; in experiment [5] it was 59%; in experiment [6], 63%; in experiment [7] it was 65%. In addition, the figures for the IC50 in experiment [8] and in experiment [9] were 1410 nM and 160 nM, respectively. Besides, the GI50 amounted to 9 µM in experiment [10]; 17 µM in [11]; 8000 nM in experiment [12]; 9 µM in [13]; 9 µM in [14]. The Ratio IC50 in [15] was 10.

In the case of `CN1CC[C@H](c2c(O)cc(O)c3c(=O)cc(/C=C/c4ccc(Cl)cc4)oc23)[C@H](O)C1`, the results for the inhibition in experiment [1] and in experiment [2] were 2% and 71%, respectively. Moreover, the inhibition of growth at 10 µM in experiment [3] is 58%; in [4] it was 12%; in [5] it was 88%; in experiment [6] it was 10%; in [7] it was 70%. In addition, the IC50 was found to be 3300 nM in experiment [8] and 310 nM in [9]. Also, the GI50 in experiment [10] worked out at 8 µM; in experiment [11] it was 31 µM; in [12], 2000 nM; in experiment [13] it was 49 µM; in [14], 5.6 µM. The Ratio IC50 in experiment [15] was 10.

Consider `Cc1cc(=O)c2c(O)cc(O)c([C@H]3CCN(C)C[C@H]3O)c2o1` [ROHITUKINE], for which the inhibition of growth at 10 µM was 83% in [3]; 33% in experiment [4]; 2% in [5]; 15% in experiment [6]; 12% in [7]. The GI50 in experiment [10] was determined as 10 µM; in [11], 19 µM; in experiment [12] it was 19000 nM; in experiment [13], 28 µM; in experiment [14] it was 25 µM.

`CN1CC[C@H](c2c(O)cc(O)c3c(=O)cc(/C=C/c4cccc(F)c4)oc23)[C@H](O)C1`: the inhibition in experiment [1] is 53%; in experiment [2] it was 88%. Moreover, the inhibition of growth at 10 µM in experiment [3] is 60%; in experiment [4], 67%; in experiment [5] it was 67%; in experiment [6] it was 83%; in [7] it was 61%. Besides, the IC50 in experiment [8] turned out to be 466 nM; in experiment [9] it was 29 nM. Also, the GI50 in [10] turned out to be 8 µM; in experiment [11] it was 7 µM; in experiment [12] it was 2000 nM; in experiment [13] it was 3 µM; in experiment [14] it was 8 µM.
